Paper PMC12529337 (RSC Medicinal Chemistry, 2025)
Where two headings read alike, the source gives them in different places. One block for each compound: values may come before it.

Experiments:
MDA-MB-231 cells [1] = assay: MTT assay, anticancer activity, MDA-MB-231; format: cell-based, human; conditions: for IC50: read-out: IC50 MDA-MB-231
MCF-7 cells = assay: MTT assay, anticancer activity, MCF-7; format: cell-based, human; conditions: read-out: IC50 MCF-7
MCF-10A cells = assay: MTT assay, normal counterpart MCF-10A; format: cell-based, human; conditions: read-out: IC50 MCF-10A, 72 h
[2] = tested on: ROS production in murine macrophages RAW 264.7; assay: ROS production; format: cell-based; conditions: LPS; for ROS reduction: concentration not stated in text (5 or 10 μM); for antioxidant activity (ROS production): lower dosage (5 μM)
Summary of the method: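 RAW 264.7 cells received the same treatment as in the Griess assay: LPS 1 μg mL−1 plus test compound at 5 or 10 μM, 24 h, 1% FBS. NAC (5 × 103, 10 × 103, 20 × 103 μM) was the positive control. After PBS washing, H2DCFDA 25 μM was added for 40 min at 37 °C. Fluorescence was read at λex 485/λem 535. Results are % ROS from mean fluorescence of co-treated vs LPS-alone wells, three experiments in triplicate.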

[3] = tested on: murine macrophages RAW 264.7; assay: MTT test, cytotoxicity on RAW 264.7 macrophages; format: cell-based; conditions: for cytotoxicity toward RAW 264.7: 10 μM, 24 h
Summary of the method: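 RAW 264.7 cells were kept in high-glucose DMEM with 10% FBS at 37 °C and 5% CO2. Cells were seeded in 48-well plates and exposed for 24 h to varying test compound concentrations (in DMSO). Viability was measured by MTT and expressed as % of control. Three independent experiments were run in triplicate.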

[4] = biological target: T1, human topoisomerase I (hTopoI) (Homo sapiens, UniProt P11387); assay: Human topoisomerase I relaxation assay; format: biochemical; conditions: for inhibition of hTopoI relaxation of supercoiled DNA: pHOT1, 1 h 37 °C, gel
T1 sequence (P11387 1-765): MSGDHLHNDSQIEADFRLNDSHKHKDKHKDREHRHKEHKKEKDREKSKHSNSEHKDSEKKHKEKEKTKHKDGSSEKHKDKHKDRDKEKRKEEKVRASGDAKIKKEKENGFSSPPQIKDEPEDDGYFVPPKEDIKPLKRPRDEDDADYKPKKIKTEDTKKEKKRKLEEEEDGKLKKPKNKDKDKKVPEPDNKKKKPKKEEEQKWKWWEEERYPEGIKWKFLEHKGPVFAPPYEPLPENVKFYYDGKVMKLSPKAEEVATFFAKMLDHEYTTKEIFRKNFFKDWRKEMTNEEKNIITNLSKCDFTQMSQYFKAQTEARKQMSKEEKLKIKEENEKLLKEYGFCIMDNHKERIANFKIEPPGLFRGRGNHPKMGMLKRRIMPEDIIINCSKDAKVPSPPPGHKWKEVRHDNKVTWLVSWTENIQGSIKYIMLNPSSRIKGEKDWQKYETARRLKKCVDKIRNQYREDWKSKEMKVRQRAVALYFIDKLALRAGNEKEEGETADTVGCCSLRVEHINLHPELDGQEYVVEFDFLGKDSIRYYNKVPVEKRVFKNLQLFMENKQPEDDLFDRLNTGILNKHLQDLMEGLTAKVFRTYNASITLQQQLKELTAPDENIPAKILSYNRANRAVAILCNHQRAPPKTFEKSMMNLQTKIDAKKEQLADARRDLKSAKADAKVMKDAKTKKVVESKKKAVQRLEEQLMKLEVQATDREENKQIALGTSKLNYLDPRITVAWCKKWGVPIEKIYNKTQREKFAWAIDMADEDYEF
Summary of the method: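 Recombinant human topoisomerase I (2 units) with 0.25 μg supercoiled pHOT1 plasmid as substrate. Test compound (in DMSO) at 0.001, 0.01, 0.1 and 1 μM; DMSO vehicle control. Incubated 1 h at 37 °C. Run on a 1% agarose gel in 1× TAE without ethidium bromide, then post-stained with EB ([…], 30 min), washed and viewed under UV.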

[5] = tested on: NO production in murine macrophages RAW 264.7; assay: NO production; format: cell-based; conditions: 24 h, LPS 1 μg/mL
Summary of the method: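 Plated RAW 264.7 cells were treated after 24 h with test compound (5 or 10 μM, in DMSO) plus LPS 1 μg mL−1 in 1% FBS medium for 24 h. Indomethacin (5, 10, 50 μM) was the positive control. Medium was mixed 1:1 with Griess reagent for 30 min at RT and A540 was read. Results are % NO vs LPS-only, three experiments in triplicate.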

[6] = tested on: iNOS expression in murine macrophages RAW 264.7; assay: iNOS expression by immunofluorescence in RAW 264.7; format: cell-based; conditions: 5 μM, co-treated with LPS 1 μg/mL, 24 h
Summary of the method: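 On coverslips, RAW 264.7 cells received LPS 1 μg mL−1 with test compound (5 μM) or indomethacin (50 μM) in 1% FBS medium for 24 h. Cells were methanol-fixed (−20 °C, 15 min) and incubated overnight at 4 °C with anti-iNOS (1:100, 2% BSA), then Alexa Fluor 568 goat anti-mouse (1:500). DAPI 0.2 μg mL−1 was applied. Images taken at 40× were used for semi-quantitative fluorescence measurement, two independent experiments.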

MDA-MB-231 cells [7] = assay: TUNEL assay, nuclear DNA damage; format: cell-based, human; conditions: 1 μM, 24 h
Summary of the method: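 MDA-MB-231 cells (DMEM/F12, 5% FBS) were grown on coverslips and treated for 24 h with 1 μM test compound in DMSO or with vehicle. Cells were PBS-washed, methanol-fixed (−20 °C, 15 min) and incubated with the one-step TUNEL (FITC) enzyme for 35 min at 37 °C in the dark. DAPI counterstain was 0.2 mg mL−1 for 10 min at RT. Imaging used fluorescence microscopy at 20× (490/515 nm; DAPI 350/460 nm), three independent experiments.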

[8] = MTT, mean ± SD, normal mammary epithelial cells

Compound: C[C@@H](c1ccccc1)n1cc[n+]([C@@H](C)c2ccccc2)c1.[Cl][Ag] [(S)-AgL2, 1,3-Bis((S)-1′-phenylethyl)imidazolium silver(I) chloride]
IC50 (MDA-MB-231 cells [1]; MTT, 72 h, mean ± SD): 14.3 ± 1.2 µM | IC50 (MCF-7 cells; MTT, 72 h, mean ± SD): 4.2 ± 0.3 µM | IC50 (MCF-10A cells; [8]): 24 ± 1.1 µM | ROS reduction [2]: about 15%

Compound: CC(=O)N[C@@H](CS)C(=O)O [NAC, N-acetyl-cysteine, reference compound]
residual viability vs LPS-treated cells ([3]; 5 × 10^3, 10 × 10^3 and 20 × 10^3 μM, data not shown): about 98.7% | reduction in ROS levels ([2]; 10 × 10^3 μM): about 25% | reduction in ROS levels ([2]; 20 × 10^3 μM): ~40%

Compound: C[C@H](c1ccccc1)n1cc[n+](C)c1.[Cl][Au] [(R)-AuL1, (R)-3-Methyl-1-(1-phenylethyl)-1H-imidazol-3-ium gold(I) chloride]
IC50 (MDA-MB-231 cells [1]; MTT, 72 h, mean ± SD): 5.8 ± 0.5 µM | IC50 (MCF-7 cells; MTT, 72 h, mean ± SD): 6.8 ± 0.4 µM | IC50 (MCF-10A cells; [8]): 2.1 ± 0.1 µM | inhibition of hTopoI relaxation of supercoiled DNA ([4]; 0.001 μM): partially | inhibition of hTopoI relaxation of supercoiled DNA ([4]; 0.01 μM): totally block | inhibition of hTopoI relaxation of supercoiled DNA ([4]; 0.1 μM): preserved | inhibition of hTopoI relaxation of supercoiled DNA ([4]; 1 μM): preserved | hTopoI inhibiting concentration, times lower than that of (S)-AuL1 ([4]; total inhibition 0.01 vs 1 μM): 100 times | cytotoxicity toward RAW 264.7 [3]: cytotoxic | reduction of NO production ([5]; 5 μM): about 18%

Compound: C[C@@H](c1ccccc1)n1cc[n+](C)c1 [(S)-P1, (S)-3-Methyl-1-(1-phenylethyl)-1H-imidazol-3-ium iodide]
IC50 (MDA-MB-231 cells [1]; Homo sapiens, MDA-MB-231, 72 h): 87 ± 7.6 µM | IC50 (MCF-7 cells; Homo sapiens, MCF7, 72 h): > 100 µM | IC50 (MCF-10A cells; Homo sapiens, MCF-10A): > 100 µM

Compound: C[C@H](c1ccccc1)n1cc[n+]([C@H](C)c2ccccc2)c1.[Cl][Ag] [(R)-AgL2, 1,3-Bis((R)-1′-phenylethyl)imidazolium silver(I) chloride]
IC50 (MDA-MB-231 cells [1]; MTT, 72 h, mean ± SD): 17.6 ± 1.7 µM | IC50 (MCF-7 cells; MTT, 72 h, mean ± SD): 9.7 ± 0.8 µM | IC50 (MCF-10A cells; [8]): 24.8 ± 1.7 µM | ROS reduction [2]: ~12%

Compound: C[C@H](c1ccccc1)n1cc[n+]([C@H](C)c2ccccc2)c1.[Cl][Au] [(R)-AuL2, 1,3-Bis((R)-1′-phenylethyl)imidazolium gold(I) chloride]
IC50 (MDA-MB-231 cells [1]; MTT, 72 h, mean ± SD): 6.9 ± 0.3 µM | IC50 (MCF-7 cells; MTT, 72 h, mean ± SD): 7 ± 0.6 µM | IC50 (MCF-10A cells; [8]): 7.1 ± 0.5 µM | cytotoxicity toward RAW 264.7 [3]: cytotoxic | reduction of NO production ([5]; 5 μM): about 18% | antioxidant activity (ROS production) [2]: did not exert any antioxidant activity

Compound: COc1ccc2c(c1)c(CC(=O)O)c(C)n2C(=O)c1ccc(Cl)cc1 [Ind, indomethacin, reference compound]
reduction of NO production ([5]; 50 μM): about 26%

Compound: C[C@@H](c1ccccc1)n1cc[n+]([C@@H](C)c2ccccc2)c1 [(S)-P2, 1,3-Bis((S)-1′-phenylethyl)imidazolium chloride]
IC50 (MDA-MB-231 cells [1]; Homo sapiens, MDA-MB-231, 72 h): 10.8 ± 1.1 µM | IC50 (MCF-7 cells; Homo sapiens, MCF7, 72 h): 16.3 ± 1.3 µM | IC50 (MCF-10A cells; Homo sapiens, MCF-10A): 28.8 ± 1.9 µM

Compound: N.N.[Cl][Pt][Cl] [Cisplatin, cisplatin, reference compound]
IC50 (MDA-MB-231 cells [1]; MTT, 72 h, mean ± SD): 29.5 ± 0.9 µM | IC50 (MCF-7 cells; MTT, 72 h, mean ± SD): 37.3 ± 1.2 µM | IC50 (MCF-10A cells; [8]): 79.4 ± 1.6 µM

Compound: C[C@H](c1ccccc1)n1cc[n+](C)c1 [(R)-P1, (R)-3-Methyl-1-(1-phenylethyl)-1H-imidazol-3-ium iodide]
IC50 (MDA-MB-231 cells [1]; Homo sapiens, MDA-MB-231, 72 h): 71 ± 6.8 µM | IC50 (MCF-7 cells; Homo sapiens, MCF7, 72 h): 34 ± 2.4 µM | IC50 (MCF-10A cells; Homo sapiens, MCF-10A): 40.3 ± 3.6 µM

Further lines, with some results ahead:

IC50 (MDA-MB-231 cells [1]; Homo sapiens, MDA-MB-231, 72 h): > 100 µM | IC50 (MCF-7 cells; Homo sapiens, MCF7, 72 h): 58 ± 4.3 µM
Compound: C[C@H](c1ccccc1)n1cc[n+]([C@H](C)c2ccccc2)c1 [(R)-P2, 1,3-Bis((R)-1′-phenylethyl)imidazolium chloride]
IC50 (MCF-10A cells; Homo sapiens, MCF-10A): 28.2 ± 1.9 µM

IC50 MDA-MB-231 (MDA-MB-231 cells [1]; MTT, 72 h, mean ± SD): totally inactive | IC50 (MDA-MB-231 cells [1]; MTT, 72 h, mean ± SD): > 100 µM | IC50 (MCF-7 cells; MTT, 72 h, mean ± SD): 7.5 ± 0.8 µM
Compound: (S)-3-Methyl-1-(1-phenylethyl)-1H-imidazol-3-ium silver(I) iodide [(S)-AgL1]
IC50 (MCF-10A cells; [8]): 77.1 ± 6.8 µM

IC50 (MDA-MB-231 cells [1]; MTT, 72 h, mean ± SD): 20.6 ± 1.4 µM | IC50 (MCF-7 cells; MTT, 72 h, mean ± SD): 11.2 ± 0.6 µM
Compound: C[C@H](c1ccccc1)n1cc[n+](C)c1.[Ag][I] [(R)-AgL1, (R)-3-Methyl-1-(1-phenylethyl)-1H-imidazol-3-ium silver(I) iodide]
IC50 (MCF-10A cells; [8]): 72.8 ± 5.8 µM

IC50 (MDA-MB-231 cells [1]; MTT, 72 h, mean ± SD): 2.3 ± 0.1 µM | IC50 (MCF-7 cells; MTT, 72 h, mean ± SD): 1.8 ± 0.1 µM
Compound: C[C@@H](c1ccccc1)n1cc[n+]([C@@H](C)c2ccccc2)c1.[Cl][Au] [(S)-AuL2, 1,3-Bis((S)-1′-phenylethyl)imidazolium gold(I) chloride]
IC50 (MCF-10A cells; [8]): 5.3 ± 0.2 µM | cytotoxicity toward RAW 264.7 [3]: cytotoxic | intracellular iNOS expression vs LPS-treated cells [6]: net diminution | antioxidant activity (ROS production) [2]: did not exert any antioxidant activity

IC50 (MDA-MB-231 cells [1]; MTT, 72 h, mean ± SD): 0.5 ± 0.1 µM | IC50 (MCF-7 cells; MTT, 72 h, mean ± SD): 1.7 ± 0.1 µM | inhibition of hTopoI relaxation of supercoiled DNA ([4]; 0.001 μM): no inhibition | inhibition of hTopoI relaxation of supercoiled DNA ([4]; 0.01 μM): partially | inhibition of hTopoI relaxation of supercoiled DNA ([4]; 0.1 μM): partially | inhibition of hTopoI relaxation of supercoiled DNA ([4]; 1 μM): totally inhibited
Compound: (S)-3-Methyl-1-(1-phenylethyl)-1H-imidazol-3-ium gold(I) chloride [(S)-AuL1]
IC50 (MCF-10A cells; [8]): 11.5 ± 0.5 µM | nuclear DNA damage (TUNEL green fluorescence) (MDA-MB-231 cells [7]): marked genomic DNA damage | reduction of NO production ([5]; 5 μM): about 33% | reduction of NO production ([5]; 10 μM): ~57% | intracellular iNOS expression vs LPS-treated cells [6]: net diminution | reduction of ROS production ([2]; 10 μM): ~32%
